KCNQ1 pot: human KCNQ1 channel potentiation or activation. P51787. CHO-K1 KCNQ1, thallium flux FluxOR fluorescence; active compounds read high. B-score at 10 µM. hit rate 0.35% among 310,000;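 active = fluorescence ratio B-score, a plate-corrected score, at least three library SD, with initial intensity B-score within 5 SD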
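Assay system: CHO-K1 cells stably expressing KCNQ1. Medium: assay buffer for compound exposure, DMSO matched across wells. Timing: 37 °C overnight plating, 90-min dark dye load, 20-min compound pretreatment. Signal: kinetic FluxOR fluorescence, 10 s baseline plus 110 s post-stimulus.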
hERG rescue: shields human hERG channel from block by proarrhythmic agents; Q12809; CHO-hERG, FluxOR thallium flux, dofetilide IC70 present; activation (rescue from dofetilide block), less the hit threshold, % at 10 µM; hit rate 0.51% among 310,000;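 active = activation above the mean of controls blocked by dofetilide plus 5 SD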;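 note: thallium influx through hERG after potassium depolarization seen as dye fluorescence rise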
Kir21 block: blocks the mouse Kir2.1 inward-rectifier potassium channel. P35561. HEK293-Kir2.1, FluxOR thallium flux fluorescence; active compounds read low. B-score at 10 µM. hit rate 0.85% among 310,000;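 active = fluorescence ratio B-score at or below minus 3 SD of library scores, with starting-brightness B-score within 2 SD, cut at about -4.2 in these data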;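 note: channel flux triggered by added potassium and thallium sulfate stimulus; B-score of peak minus minimum fluorescence over baseline after thallium stimulus; more negative B-score means stronger Kir2.1 block with less thallium influx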
KCNQ1 inh: blocks the human KCNQ1 potassium channel. CHO-K1 KCNQ1, FluxOR thallium flux fluorescence; active compounds read high. B-score at 10 µM. hit rate 1.3% among 310,000. P51787;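 active = compounds whose thallium flux B-score, printed positive for inhibition, exceeds three library SD while starting fluorescence stays within three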;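 note: channel opened by potassium depolarization with thallium stimulus after 20 min compound exposure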
KCNK9 inh: blocks the human KCNK9 two-pore domain potassium channel | hit rate 1.2% among 310,000 | Q9NPC2 | AID 488922 | B-score at 10 µM | HEK293 KCNK9, FluxOR thallium flux fluorescence; active compounds read low;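 active = ratio B-score over 3 SD below the library mean, with starting fluorescence within 5 SD of its mean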;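 note: negative B-score means less thallium flux so channel inhibition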
KCNK3 inh: human KCNK3 channel inhibition, primary screen; O14649; CHO-KCNK3 thallium flux, FluxOR fluorescence; active compounds read low; B-score at 10 µM; hit rate 0.84% among 340,000; AID 602410;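 active = B-score under library mean minus 4 SD, starting fluorescence ratio at most library mean plus 5 SD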;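 note: more negative B-score means stronger inhibition of thallium flux through KCNK3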
Target sequence (O14649 whole entry, looked up): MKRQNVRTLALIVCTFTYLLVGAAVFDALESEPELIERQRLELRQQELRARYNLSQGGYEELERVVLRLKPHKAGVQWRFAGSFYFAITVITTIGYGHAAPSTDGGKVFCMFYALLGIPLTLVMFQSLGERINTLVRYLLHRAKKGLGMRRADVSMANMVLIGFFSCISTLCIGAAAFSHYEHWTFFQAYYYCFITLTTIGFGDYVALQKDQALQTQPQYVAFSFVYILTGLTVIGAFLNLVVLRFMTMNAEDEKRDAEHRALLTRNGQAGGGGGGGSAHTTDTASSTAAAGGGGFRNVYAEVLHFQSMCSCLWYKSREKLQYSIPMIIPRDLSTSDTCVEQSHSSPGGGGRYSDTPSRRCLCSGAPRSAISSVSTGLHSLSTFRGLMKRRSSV
Numbers without * were called inactive; i = inactive; nt = no result shown. Shown are actives, neighbours in structure and some others; about 3.7% of the full set was active somewhere.

SMILES	KCNQ1 pot	hERG rescue	Kir21 block	KCNQ1 inh	KCNK9 inh	KCNK3 inh
C#CCn1c(=NC(=O)CSC(C)=O)sc2cc(F)ccc21	i	0	-0.79	i	-7.8*	i
CN(C)C(CNc1ncccn1)c1ccccc1 (stereo unspecified)	i	-5	-0.1	i	i	i
CC1(C)Cc2cccc(C(=O)Nc3ccc(F)cc3F)c2O1	i	-2	-2.2	i	i	i
S=c1nn[nH]n1C12CC3CC(CC(C3)C1)C2	9*	14*	0.83	i	i	i
COc1cc(NC(=O)c2csc(-c3ccncc3)n2)cc(C(=O)Nc2cccc(C(F)(F)F)c2)c1	i	-26	0.51	11*	i	i
CN=c1sc2c(n1C)C(=O)c1ccccc1C2=O	nt	nt	nt	nt	nt	i
CC1CCCCN1C(=O)c1ccc(C(=O)N2CCCCC2C)cc1 (stereo unspecified)	i	-6	-0.28	i	i	i
O=c1[nH]c(/C(=N\O)c2ccccc2)no1	i	-9	-3.7	i	-7.2*	i
CN(C)c1ccc(S(=O)(=O)N2CCCCC2)cc1NC(=O)C1=NN(c2ccccc2)C(=O)CC1	i	-10	-0.16	i	i	i
C=CCn1c(SCC)nc2sc3c(c2c1=O)CCc1ccccc1-3	i	-10	0.33	i	i	i
Oc1c(Br)cc(Br)cc1C=Nc1cccnc1	15*	-18	-0.86	i	i	i
COc1ccc2nc(N=Nc3ccc(O)c4ccccc34)sc2c1	18*	11*	-3.2	i	i	i
COC(=O)c1ccccc1CSc1nsc(/C=C/N(C)C)c1C#N	i	-20	-0.12	6*	i	i
Cc1[nH]nc(SCC(=O)N2CCCCC2)c1[N+](=O)[O-]	10*	-5	-0.91	i	i	i
COc1cc(S(=O)(=O)n2c(C)nc3ccccc32)ccc1F	i	-3	0.73	i	i	i
CC(=O)C1=NN(c2ccccc2)C(c2ccc3c(c2)OCO3)N1c1ccc(N2CCOCC2)cc1 (stereo unspecified)	i	-8	-1	i	i	i
CC1(C)c2ssc(=S)c2-c2ccccc2N1C(=O)CSC1=NCCS1	i	-8	0	i	i	i
CCNC(=O)c1ccccc1SCC(=O)Nc1ccc(F)cc1	i	-10	0.53	i	i	i
C=CCn1c(=S)[nH]c2scc(-c3ccc(C)o3)c2c1=O	99*	64*	0.81	i	i	i
CC(/C=N/n1c(-c2ccc(Cl)cc2)n[nH]c1=S)=C\c1ccco1	9*	3	0.8	i	i	i
Cc1ccc(C)c2[nH]c(=O)c(CN(Cc3ccco3)S(=O)(=O)c3ccc4c(c3)OCCO4)cc12	i	-15	-0.25	6*	i	i
CC(=O)c1ccc(NC(=S)NC(=O)c2c(Cl)c(C)nn2C)cc1	11*	-3	1.4	i	i	i
N#CCCN(Cc1ccccc1)C(=O)Nc1ccc(F)cc1	i	-8	0.88	i	i	i
CC(=O)Nc1ccccc1C(=O)C(=O)Nc1ccc(Cl)cc1	i	8.2*	0.83	i	i	i
CCC(=O)c1ccc(OCC(=O)Nc2cccc(S(=O)(=O)N(C)c3ccccc3)c2)cc1	nt	nt	nt	nt	nt	i
SMILES	KCNQ1 pot	hERG rescue	Kir21 block	KCNQ1 inh	KCNK9 inh	KCNK3 inh
OC(CNC1CCCCCC1)COc1cccc2ccccc12 (stereo unspecified)	i	-12	-4.9*	i	i	i
CC1CCN(C(=S)NC(=O)c2ccc(C(C)(C)C)cc2)CC1	29*	14*	1.1	i	i	i
Cc1ccc(S(=O)(=O)Nc2ccccc2-c2ccccc2NS(=O)(=O)c2ccc(C)cc2)cc1	i	-10	0.06	7*	i	i
COc1ccc(Nc2c3c(nc4ccc(C)cc24)CCC3)cc1	i	-10	-3.8	8*	i	i
Cc1ccc(NC(=O)c2ccccc2NS(=O)(=O)c2ccc(Cl)s2)cc1	i	-13	-2	i	-7.5*	i
O=C(O)C1OC(C(=O)O)C(C(=O)O)C1C(=O)O (stereo unspecified)	nt	nt	nt	nt	nt	i
COc1ccc(-n2cnnc2SCC(=O)Nc2ccccc2F)cc1	i	-2	-0.45	i	i	i
CC1(C)CC(c2nc(-c3ccc([N+](=O)[O-])cc3)cs2)CCO1 (stereo unspecified)	i	-22	-1.2	7*	i	i
Cc1ccccc1CCN1CCCC(CN(C)CC(C)(C)C)C1 (stereo unspecified)	i	-10	-0.31	i	i	i
N#Cc1ccc(CSc2nnc(Cc3cccs3)n2Cc2ccco2)cc1	i	-3	-6.1*	i	i	i
O=C(c1ccccc1)c1cccc(NC(=O)c2ccco2)c1	i	-15	-0.12	i	i	i
CCOC(=O)c1cc(-c2nnc(-c3ccc(Oc4ccccc4)cc3)o2)c(C)nc1C	i	-23	-0.91	i	i	-10*
CCN1CCN(CCCOc2ccc(-c3ccccc3)cc2)CC1	i	-16	-4.7*	i	i	nt
Cc1cccc(C)c1NC(=O)CN(C)C(=O)CC1Sc2ccccc2NC1=O (stereo unspecified)	i	-4	-0.7	i	i	i
COc1ccc2c(c1)c(/C=C/c1cc[n+](C)cc1)cn2C	i	-25	-7.6	i	-8*	i
Cc1ccc(NC(=S)Nc2ccc(S(=O)(=O)Nc3ncccn3)cc2)cc1Cl	i	-14	0.41	10*	i	nt
O=C(CN(Cc1ccccc1F)C(=O)c1csnn1)NCc1ccc2c(c1)OCO2	i	-4	0	i	i	i
O=C1NN(c2ccccc2)C(=O)/C1=C\c1cccc(OC(=O)c2cccs2)c1	i	-4	0.12	i	i	i
CCn1cc(SCC(=O)NC2CCCC2)c2ccccc21	i	-6	-4.8*	i	i	i
COc1ccc(CCC(C)NCc2ccc(F)cc2)cc1 (stereo unspecified)	i	-6	-6.1*	i	i	i
Cc1cc(-c2nn(-c3ccccc3F)cc2CN2CCC(O)CC2)c(C)s1	i	-10	-1	i	i	i
Cc1onc(-c2ccccc2)c1C(=O)Nc1nc(-c2ccccc2)cs1	i	-5	0.76	6*	i	i
C=CC[C@H](CC(=O)N(CCO)Cc1ccccc1)C(=O)N[C@H](C)COC(=O)[C@@H](CC=C)CC(=O)OC(C)(C)C	nt	nt	nt	nt	nt	i
Cc1ccc(NC(=O)Nc2cccn(Cc3c(F)cccc3Cl)c2=O)cc1	i	-12	0.29	i	i	i
Fc1cccc(Nc2nc(N3CCOCC3)nc(N3CCOCC3)n2)c1	i	-12	-0.53	i	i	i
O=C(CCCCCn1nnc2ccccc2c1=O)Nc1ccccc1F	i	-8	-2	i	i	i
